UCH37 inh – inhibitors of human UCH37 deubiquitinase, primary screen, biochemical, Ub-AMC cleavage, fluorescence | 0.33% of 330,000 active | purified proteasome/UCH37 | inhibition, % (test concentration not listed) | AID 588478, 2011;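 active means mean inhibition over replicate wells above about 20%, limit read from the data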;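 further: 0% = compound-free wells with enzyme and 100% = wells lacking proteasome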
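Signal – fluorescence, ex 355 nm, em 460 nm · System – Proteasome-bound UCH37 · Input – 0.15 nM proteasome as dispensed · Timing – 30 min preincubation with enzyme, 25 min cleavage at room temperature · Read-out basis – percent inhibition of cleavage signal versus uninhibited and no-proteasome wells · Medium – Tris-HCl pH 7.4 with ATP-MgCl2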
M18AAP inhibitor – PfM18AAP inhibitors, malaria aminopeptidase, primary screen, biochemical, QFRET, recombinant enzyme. inhibition, % at 7.35 µM. 1.2% of 290,000 active. H-Glu-NHMec fluorogenic cleavage. M18 aspartyl aminopeptidase (Plasmodium falciparum 3D7);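 active means inhibition above the campaign mean inhibition over all tested compounds plus 3 SD, cut at about 28% in these data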;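 further: 0% = plate median of test compound wells and 100% = 2 mM ZnCl2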
HDAC3 inh – HDAC3 deacetylase inhibitors, primary screen, biochemical, fluorescence, cell-free homogeneous. Histone deacetylase 3 (Homo sapiens), O15379. 0.15% of 320,000 active. recombinant HDAC3, fluorogenic peptide/trypsin coupled. inhibition, % at 8.3 µM; in the data active means inhibition above about 26%, passing the limit was not always enough; inconclusive means no clear call, values can overlap the other calls
ALR inh – inhibitors of human ALR sulfhydryl oxidase, primary screen, biochemical, H2O2 detection, HRP-luminol luminescence, single point; 3.8% of 290,000 active; AID 485317, 2010; purified ALR, DTT oxidation; inhibition, % (no concentration beside the values);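 active means mean replicate inhibition above about 79%, with every replicate also reaching it, limit read from the data; inconclusive means only one of the two criteria met; inactive means mean below limit and not every replicate reaching it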
Target sequence (P55789 whole entry, looked up): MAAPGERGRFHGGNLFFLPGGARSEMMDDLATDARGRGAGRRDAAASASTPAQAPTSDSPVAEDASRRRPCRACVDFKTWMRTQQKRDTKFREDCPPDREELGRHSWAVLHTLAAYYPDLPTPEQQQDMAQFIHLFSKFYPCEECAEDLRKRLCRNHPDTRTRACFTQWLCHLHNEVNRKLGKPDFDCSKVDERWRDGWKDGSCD
Rtt109 Vps75 – inhibitors of C. albicans Rtt109/Vps75 HAT, primary screen, biochemical, ThioGlo CoA-SH fluorescence, plate reader; inhibition, % at 34.9 µM; purified Rtt109/Vps75, 4 h; 0.16% of 330,000 active;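 active means inhibition of at least 50% in every replicate; inconclusive means best replicate reaches 50% inhibition but some replicates fall short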
Target sequence (Q5AAJ8 whole entry, looked up): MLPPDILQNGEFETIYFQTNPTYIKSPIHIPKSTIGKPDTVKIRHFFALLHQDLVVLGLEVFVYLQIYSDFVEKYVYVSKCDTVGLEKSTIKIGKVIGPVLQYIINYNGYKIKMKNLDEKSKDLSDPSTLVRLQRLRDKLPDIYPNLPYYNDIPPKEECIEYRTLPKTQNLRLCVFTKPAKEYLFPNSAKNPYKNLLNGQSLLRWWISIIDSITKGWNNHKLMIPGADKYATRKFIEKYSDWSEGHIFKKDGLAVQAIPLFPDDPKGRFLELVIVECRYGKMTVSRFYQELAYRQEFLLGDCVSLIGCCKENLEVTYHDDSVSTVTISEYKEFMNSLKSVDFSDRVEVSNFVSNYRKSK
FAS TE block – FAS thioesterase domain inhibitors, primary screen, biochemical, fluorescence intensity, uHTS; Fatty acid synthase (Homo sapiens), P49327; recombinant FAS-TE, OMFH fluorogenic substrate, fluorescence endpoint; inhibition, % at 15 µM; 0.67% of 360,000 active; AID 602261, 2012;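 active means compounds whose normalised, plate-corrected inhibition of enzyme fluorescence in the single-dose primary screen is 50% or more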;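 further: 0% = DMSO with enzyme and 100% = substrate without enzyme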
FAS-TE conf – FAS thioesterase domain inhibitors, confirmation, biochemical, fluorescence intensity, single concentration. AID 624325, 2012. 45% of 2,300 active. inhibition, % at 15 µM. recombinant FAS-TE, OMFH fluorogenic substrate. shares compounds with FAS TE block;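 active means compounds inhibiting the enzyme by at least 50% at 15 µM in any one of the replicates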;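 further: 0% = enzyme with DMSO only and 100% = wells lacking enzyme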
Active calls of the source: *; ? = inconclusive; / = no result shown. A selection: hits, their analogues and other compounds. The true share with any hit is near 4.6%.

SMILES	UCH37 inh	M18AAP inhibitor	HDAC3 inh	ALR inh	Rtt109 Vps75	FAS TE block	FAS-TE conf
Cc1ccccc1C1=C/C(=C(\SS/C(C(=O)c2ccc(OCC(=O)O)c(Cl)c2Cl)=C2\C=C(c3ccccc3C)SS2)C(=O)c2ccc(OCC(=O)O)c(Cl)c2Cl)SS1	/	/	/	/	-2	83*	88*
COc1ccc(O[C@H]2C=C[C@@H](c3ccccc3)O[C@@H]2COC(=O)CCC(C)=NO[C@@H](C)CN2CCCCc3nc(C)c(C)cc32)cc1	-4	/	/	/	/	/	/
COc1cc(C=NNc2cccc(C)c2)cc(Br)c1O	-7	/	/	/	/	/	/
Cc1ccc(S(=O)(=O)N(CC(=O)NN=Cc2cccc(Cl)c2)c2cccc3cccnc23)cc1	4	/	/	/	/	/	/
COc1cccc(OCC(O)CN2CCN(c3ccc(Cl)cc3)CC2)c1 (stereo unspecified)	6	-5	6	45	-5	6	/
Cc1ccc(C)c(N2CCN(S(=O)(=O)c3ccc4c(c3)CC(C)N4C(=O)C3CC3)CC2)c1 (stereo unspecified)	2	-4	-5	0	-4	54*	7
CCCCC(=NNC(=O)c1ccc(Br)o1)c1ccccc1	11	/	/	/	/	/	/
COc1ccc2c(c1)OC[C@H]1[C@H]2N2C(=O)c3cc(OC)ccc3NC(=O)[C@@]2(C)[C@H]1c1ccccc1	0	/	0	/	-5	95*	54*
O=C(NCC1CCCCC1)C12CN(Cc3ccccc3)CC1C(c1cccc([N+](=O)[O-])c1)=NO2 (stereo unspecified)	6	0	-3	-1	4	54*	30
Cc1cccc(NC(=O)CSc2cn[nH]n2)c1	4	13	5	-10	-3	-9	/
COc1ccc(S(=O)(=O)N(C)C)cc1NC(=O)[C@H](Cc1ccccc1)N1C(=O)c2ccccc2C1=O	6	-1	10	-2	-2	65*	38
Cc1cc(C)cc(-n2c(C)cc(C=NNC(=O)CN(c3c(C)cccc3C)S(C)(=O)=O)c2C)c1	2	/	/	/	/	/	/
COc1ccc(C=NNC(=O)c2sccc2C)cc1Cn1nc(C)cc1C	-1	/	/	/	/	/	/
CC(NC(=O)C12CC3CC(CC(C3)C1)C2)C(=O)N/N=C/C1=C(N2CCOCC2)C(=C\c2cccc([N+](=O)[O-])c2)/CC1 (stereo unspecified)	/	-3	0	1	11	89*	12
O=CC1=C(N2CCOCC2)/C(=C\c2ccccc2)CC1	12	7	2	5	6	-2	/
O=C(Nc1ccccc1[N+](=O)[O-])OCC=Cc1ccccc1	/	/	/	/	/	55*	59*
COc1ccc(C(C)=NNC(=O)c2ccc(-c3ccccc3)cc2)c(F)c1	-4	/	/	/	/	/	/
CC(C)C(NC(=O)C12CC3CC(CC(C3)C1)C2)C(=O)N/N=C/C1=C(N2CCOCC2)C(=C\c2ccc([N+](=O)[O-])cc2)/CC1 (stereo unspecified)	/	7	0	-3	-5	79*	7
O=C(COC(=O)c1cc([N+](=O)[O-])ccc1N1CCOCC1)Nc1ccccc1OC(F)F	6	/	2	-9	11	74*	79*
Cc1cc(=O)[nH]c(NN=Cc2ccc(F)cc2)n1	9	/	/	/	/	/	/
COc1ccc(CC(=O)Oc2ccc(C(C)(C)C)cc2)cc1S(=O)(=O)N1CCOCC1	4	/	17	4	2	60*	15
COc1ccc(NC2CCCN(C(=O)CCc3cccc(Cl)c3)C2)cc1 (stereo unspecified)	2	5	4	/	19	2	/
COc1cccc(C=NNC(=O)c2ccc(COc3ccc(Cl)cc3Cl)o2)c1	3	/	/	/	/	/	/
COC(=O)c1ccc(CNC(=O)/C=C/c2cc([N+](=O)[O-])ccc2OC(F)F)cc1	2	-4	2	-7	-16	83*	81*
O=C(CSc1nc2ccccc2c(=O)[nH]1)Nc1ccc(N2CCOCC2)cc1	3	-6	4	-6	0	-5	/
SMILES	UCH37 inh	M18AAP inhibitor	HDAC3 inh	ALR inh	Rtt109 Vps75	FAS TE block	FAS-TE conf
O=C(O)c1ccccc1C(=O)Nc1ccc(S(=O)(=O)Nc2ccc(F)cc2)cc1	4	-1	-5	/	/	-6	/
CN(C)C=NNC(=O)C1Cc2c(ccc3ccccc23)O1 (stereo unspecified)	3	/	/	/	/	/	/
Cc1cccc(NC(=S)N=Nc2c(O)n(C)c3ccc(S(=O)(=O)N4CCOCC4)cc23)c1	10	5	-2	-11	-2	59*	24
CN1CCN(c2ccc(NC(=O)c3cccc(S(=O)(=O)N4CCCC4)c3)cc2)CC1	1	/	-4	-6	3	-8	/
COc1cc2cc(CN(Cc3cccs3)C(=S)Nc3ccc(C)cc3)c(=O)[nH]c2cc1OC	-7	-2	0	-18	-7	76*	24
O=S(=O)(N=C(c1ccc(Cl)cc1)N1CCOCC1)c1ccc(Cl)cc1	4	/	/	/	/	/	/
COc1cc(/C=N/Nc2nc(Nc3ccccc3)nc(N3CCOCC3)n2)ccc1OC(=O)c1ccco1	/	-4	8	-17	-1	67*	24
CC(C)N1C(=O)S/C(=C\c2ccc(-c3ccc(Cl)c(C(=O)O)c3)o2)C1=O	5	5	9	8	1	69*	75*
CC(C)(C)c1ccc(C=NNc2nncn2N)cc1	2	/	/	/	/	/	/
CC(CC1(O)C(=NO)CCc2nonc21)=NO (stereo unspecified)	5	/	/	/	/	/	/
N#Cc1cc2sc3nc4ccccc4n3c2cc1C#N	1	0	/	/	/	/	/
CCn1cc(C(=O)NCCC2=CCCCC2)c(=O)c2cc(S(=O)(=O)N(C)C)ccc21	2	-1	-9	-51	6	80*	82*
O=C(CCN1CCOCC1)NN=Cc1cc([N+](=O)[O-])ccc1OC(F)F	-1	/	/	/	/	/	/
COc1ccc(CNC(=O)c2cccnc2Sc2ccc(C)c(C)c2)cc1	2	-4	/	/	9	6	/
COc1ccccc1C(=O)NNC(=S)Nc1ccccc1	5	5	/	/	-5	-3	/
CC(=O)c1cccc2c1OC(C)C(=O)N2Cc1ccc(Cl)cc1 (stereo unspecified)	/	/	/	/	/	57*	62*
CN(CCO)c1cc(NCCCN2CCC(Cc3ccccc3)CC2)c2nonc2c1[N+](=O)[O-]	8	1	0	-9	-1	68*	42*

Screening results as filed in PubChem BioAssay.
